How the values were obtained:
[1] = target: T1, GABA-A receptor; alpha-1/beta-3/gamma-2 (Homo sapiens) (UniProt P14867+P18507+P28472); experiment: Modulation of recombinant GABA alpha1beta3gamma2 receptor (unknown origin) expressed in Xenopus laevis oocytes assessed as change in GABA-induced EC(3 to 6) current by two-electrode voltage clamp assay; assay type: cell-based
How it was run: (§1)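 Xenopus laevis oocytes expressing α1, α2, α3 or α5 β3γ2 GABAARs were recorded by two-electrode voltage clamp. Modulation of the GABA EC3-6 current (taken as 100%) was tested at 100 nM, 1 μM and 10 μM in the same cells. Values are mean ± SEM, n = 3–4.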

Brain = experiment: Fraction unbound in rat brain by equilibrium dialysis method; assay type: ADME, tissue-based
How it was run: (§2)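 Fraction unbound was determined in vitro by equilibrium dialysis with rat plasma protein and rat brain.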

Liver = experiment: Metabolic stability in human liver microsomes assessed as compound remaining at 4 uM measured after 30 mins in presence of NADPH by LC-MS/MS analysis; assay type: ADME, microsome; conditions: 0.5 h
How it was run: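 Human, mouse or rat liver microsomes were incubated with compound at 4 μM final for 30 min at 37 °C (n = 1). Percent of parent remaining was quantified by LC-MS/MS.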

Plasma = experiment: Fraction unbound in rat plasma by equilibrium dialysis method; assay type: ADME, cell-free; how it was run: as §2
[2] = target: T1, GABA-A receptor; alpha-1/beta-3/gamma-2 (Homo sapiens); experiment: Modulation of recombinant GABA alpha1beta3gamma2 receptor (unknown origin) expressed in Xenopus laevis oocytes assessed as change in GABA-induced EC(3 to 6) current at 10 uM by two-electrode voltage clamp assay; assay type: cell-based; how it was run: as §1
[3] = target: T1, GABA-A receptor; alpha-1/beta-3/gamma-2 (Homo sapiens); experiment: Modulation of recombinant GABA alpha1beta3gamma2 receptor (unknown origin) expressed in Xenopus laevis oocytes assessed as change in GABA-induced EC(3 to 6) current at 1 uM by two-electrode voltage clamp assay; assay type: cell-based; how it was run: as §1
[4] = target: T2, GABA-A receptor; alpha-3/beta-3/gamma-2 (Homo sapiens, UniProt P18507+P28472+P34903); experiment: Binding affinity to human GABAA alpha3beta3gamma2 receptor expressed in HEK293 cells assessed as GABA-induced membrane potential change preincubated for 3 mins followed by addition of GABA measured after 3 mins by FLIPR assay; assay type: cell-based
T2 sequence (P18507 whole entry): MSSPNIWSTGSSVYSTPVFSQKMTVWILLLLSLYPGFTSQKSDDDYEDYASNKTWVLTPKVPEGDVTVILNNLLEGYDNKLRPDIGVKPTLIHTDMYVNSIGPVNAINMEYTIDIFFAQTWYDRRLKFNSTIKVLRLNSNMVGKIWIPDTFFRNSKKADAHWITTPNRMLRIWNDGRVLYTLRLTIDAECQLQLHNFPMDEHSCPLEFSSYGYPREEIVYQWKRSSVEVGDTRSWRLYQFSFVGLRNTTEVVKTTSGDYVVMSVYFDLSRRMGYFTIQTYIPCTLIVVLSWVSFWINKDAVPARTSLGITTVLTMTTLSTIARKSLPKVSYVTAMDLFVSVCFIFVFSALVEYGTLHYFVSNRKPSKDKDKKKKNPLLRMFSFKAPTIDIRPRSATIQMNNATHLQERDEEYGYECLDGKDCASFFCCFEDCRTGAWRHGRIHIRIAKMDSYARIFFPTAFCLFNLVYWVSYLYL
T2 sequence (P28472 whole entry): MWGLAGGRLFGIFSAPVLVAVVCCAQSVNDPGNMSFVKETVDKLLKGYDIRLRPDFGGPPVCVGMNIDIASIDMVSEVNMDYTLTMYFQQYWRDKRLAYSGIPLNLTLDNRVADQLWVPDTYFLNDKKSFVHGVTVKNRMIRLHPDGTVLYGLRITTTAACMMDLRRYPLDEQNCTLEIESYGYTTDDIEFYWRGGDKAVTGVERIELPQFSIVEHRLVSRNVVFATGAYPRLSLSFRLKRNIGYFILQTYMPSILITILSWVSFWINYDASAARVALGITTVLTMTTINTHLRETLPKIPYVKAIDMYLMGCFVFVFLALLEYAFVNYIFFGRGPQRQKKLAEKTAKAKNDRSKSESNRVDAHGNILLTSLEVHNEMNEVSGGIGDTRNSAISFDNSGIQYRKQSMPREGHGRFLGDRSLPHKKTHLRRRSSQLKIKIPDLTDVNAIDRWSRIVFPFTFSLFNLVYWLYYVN
T2 sequence (P34903 whole entry): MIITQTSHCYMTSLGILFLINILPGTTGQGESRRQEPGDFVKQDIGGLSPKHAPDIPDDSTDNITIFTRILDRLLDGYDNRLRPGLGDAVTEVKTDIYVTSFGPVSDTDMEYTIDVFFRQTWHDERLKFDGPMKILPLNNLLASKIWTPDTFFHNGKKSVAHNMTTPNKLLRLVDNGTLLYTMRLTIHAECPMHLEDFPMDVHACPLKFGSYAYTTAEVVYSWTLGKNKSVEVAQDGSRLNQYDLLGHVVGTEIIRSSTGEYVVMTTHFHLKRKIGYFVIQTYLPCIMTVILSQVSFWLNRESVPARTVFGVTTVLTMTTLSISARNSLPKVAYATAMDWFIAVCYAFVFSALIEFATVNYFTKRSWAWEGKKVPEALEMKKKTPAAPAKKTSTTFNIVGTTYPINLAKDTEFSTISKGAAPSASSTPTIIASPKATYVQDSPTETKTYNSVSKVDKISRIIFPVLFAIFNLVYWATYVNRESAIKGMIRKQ
How it was run: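 Stably transfected HEK293T cells expressing α1β3γ2 (n = 2) or α3β3γ2 (n = 1) GABAARs. Membrane potential was read as fluorescence changes on a FLIPR Tetra, and EC50 was derived.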

[5] = target: T3, GABA-A receptor; alpha-2/beta-3/gamma-2 (Homo sapiens, UniProt P18507+P28472+P47869); experiment: Modulation of recombinant human GABA alpha2beta3gamma2 receptor expressed in HEK293 cells assessed as change in GABA-induced current at -80 mV holding potential preincubated for 3 mins followed by co-administration of GABA by electrophysiology method; assay type: cell-based
T3 sequence (P18507 whole entry): T2 sequence (P18507 whole entry)
T3 sequence (P28472 whole entry): T2 sequence (P28472 whole entry)
T3 sequence (P47869 whole entry): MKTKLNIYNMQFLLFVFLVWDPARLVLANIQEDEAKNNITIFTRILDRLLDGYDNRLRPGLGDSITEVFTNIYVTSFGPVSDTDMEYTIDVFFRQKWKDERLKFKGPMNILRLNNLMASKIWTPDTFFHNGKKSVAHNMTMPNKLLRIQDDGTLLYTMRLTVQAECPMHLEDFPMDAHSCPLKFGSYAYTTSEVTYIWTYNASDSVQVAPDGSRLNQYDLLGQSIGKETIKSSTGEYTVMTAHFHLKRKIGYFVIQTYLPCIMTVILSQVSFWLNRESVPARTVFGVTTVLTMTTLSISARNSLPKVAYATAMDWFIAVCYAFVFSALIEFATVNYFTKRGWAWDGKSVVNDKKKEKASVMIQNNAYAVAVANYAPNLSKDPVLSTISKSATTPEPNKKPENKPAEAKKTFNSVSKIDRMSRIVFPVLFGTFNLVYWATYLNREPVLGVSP

Rattus norvegicus = experiment: Toxicity in water-deprived Sprague-Dawley rat assessed as effect on water drinking time during nonpunished period up to 60 mg/kg, po administered 30 mins prior to testing; assay type: organism-based; conditions: in vivo, 0.5 h

For C#Cc1ccc2c(c1)C(c1ccccn1)=NCc1c(-c3cnco3)ncn1-2, the Activity [1] was “Dose-dependent effect”, the Fu (Brain) was 17.7% and the Stability (Liver) was 91%. It also gave a Fu (Plasma) of 25.9%, an Activity [2] of 232% and an Activity [3] of 155%. The EC50 [4] was 937 nM, the EC50 [5] was 118 nM and the Activity (Rattus norvegicus) was “Non-Toxic”.
